Active and inactive are the calls of the source.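 The calls were made as follows, unless noted: active = Her2 level under about 52% in both replicate screens, with viability over 70% of control (limit read from the data); inconclusive = Her2 under the limit in one screen only, or viability under 70%; inactive = Her2 level above the set limit.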
What was measured:
[1] = reducers of endogenous Her2 protein level, primary screen, SKBR3 breast tumor cells, AlphaScreen, ATP viability (AID 461); settings: 18-24 h, measured here: SKBR3 viability, ATP luminescence, at 10 µM;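 as to Her2 level: lower value means less Her2 protein in the cells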;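 as to viability: percent of carrier control wells set as 100% viability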
[2] = molecular target: Receptor tyrosine-protein kinase erbB-2 (Homo sapiens) (UniProt P04626); assay: as above; settings: 18-24 h, at 10 µM, stronger effect = lower value
[3] = SK-BR-3 cell growth inhibitors, pilot screen, 24 h, human (AID 572;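 active = viability at or below 10% of carrier control in both of two separate runs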;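 also: compound exposure lasted between 18 and 24 h rather than exactly 24 h; 100% = carrier-treated control wells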); settings: SK-BR-3 viability, CellTiter-Glo luminescence, at 10 µM, stronger effect = lower value
[4] = HUVEC growth inhibition – cell-based, human, primary screen (AID 575;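 active = viability at or below 30% in both replicate assays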;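 also: 100% = median of untreated cell wells with 0.1% DMSO on each plate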); settings: HUVEC proliferation, CellTiter-Glo luminescence, 72 h; at 10 µM; stronger effect = lower value
Procedure, shortened: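 Timing: 72 h treatment at 37 °C; material: HUVEC primary cells; technique: CellTiter-Glo luminescence measuring cellular ATP; controls: vehicle and MePR control wells; measure: percent of median DMSO-control luminescence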

[5] = growth inhibitors of H69AR lung tumor, primary screen, human, duplicate replicates (AID 580;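 active = viability at or under a set limit in both replicates, limit being median viability minus 3 SD, cut at about 48% in these data, passing the limit was not always enough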;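 also: 100% = mean luminescence of untreated wells and 0% = no signal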); settings: H69AR lung tumor cells viability, ATP luminescence, 72 h; at 10 µM; stronger effect = lower value
[6] = reversal of MRP1-mediated doxorubicin resistance, pilot screen, H69AR cells, doxorubicin co-treatment (AID 601;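 active = viability loss from added drug above about 55%, and viability with drug at most 40%, in both replicates, limit read from the data, passing the limit was not always enough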); settings: CellTiter-Glo, 72 h, at 10 µM; for differential viability (reversal): stronger effect = higher value
[7] = 384-well plate pilot, post-Golgi transport modulator project, inhibition of yeast transport mutant growth (AID 636; in the data active = inhibition above about 31%); settings: absorbance 615 nm, about 18 h, stronger effect = higher value
[8] = growth suppression of yeast trafficking mutant, preliminary HTS, modulators of trafficking downstream of Golgi apparatus project, 1536-format plate, OD 615 nm (AID 637; in the data active = inhibition above about 30%); settings: yeast transport mutant growth, absorbance 615 nm, 18 h; stronger effect = higher value
[9] = H69AR cells + 2 uM doxorubicin, measured here: viability with 2 uM doxorubicin, stronger effect = lower value
[10] = H69AR cells, compound alone cytotoxicity

Sequence of Receptor tyrosine-protein kinase erbB-2 (Homo sapiens) (P04626 whole entry, looked up): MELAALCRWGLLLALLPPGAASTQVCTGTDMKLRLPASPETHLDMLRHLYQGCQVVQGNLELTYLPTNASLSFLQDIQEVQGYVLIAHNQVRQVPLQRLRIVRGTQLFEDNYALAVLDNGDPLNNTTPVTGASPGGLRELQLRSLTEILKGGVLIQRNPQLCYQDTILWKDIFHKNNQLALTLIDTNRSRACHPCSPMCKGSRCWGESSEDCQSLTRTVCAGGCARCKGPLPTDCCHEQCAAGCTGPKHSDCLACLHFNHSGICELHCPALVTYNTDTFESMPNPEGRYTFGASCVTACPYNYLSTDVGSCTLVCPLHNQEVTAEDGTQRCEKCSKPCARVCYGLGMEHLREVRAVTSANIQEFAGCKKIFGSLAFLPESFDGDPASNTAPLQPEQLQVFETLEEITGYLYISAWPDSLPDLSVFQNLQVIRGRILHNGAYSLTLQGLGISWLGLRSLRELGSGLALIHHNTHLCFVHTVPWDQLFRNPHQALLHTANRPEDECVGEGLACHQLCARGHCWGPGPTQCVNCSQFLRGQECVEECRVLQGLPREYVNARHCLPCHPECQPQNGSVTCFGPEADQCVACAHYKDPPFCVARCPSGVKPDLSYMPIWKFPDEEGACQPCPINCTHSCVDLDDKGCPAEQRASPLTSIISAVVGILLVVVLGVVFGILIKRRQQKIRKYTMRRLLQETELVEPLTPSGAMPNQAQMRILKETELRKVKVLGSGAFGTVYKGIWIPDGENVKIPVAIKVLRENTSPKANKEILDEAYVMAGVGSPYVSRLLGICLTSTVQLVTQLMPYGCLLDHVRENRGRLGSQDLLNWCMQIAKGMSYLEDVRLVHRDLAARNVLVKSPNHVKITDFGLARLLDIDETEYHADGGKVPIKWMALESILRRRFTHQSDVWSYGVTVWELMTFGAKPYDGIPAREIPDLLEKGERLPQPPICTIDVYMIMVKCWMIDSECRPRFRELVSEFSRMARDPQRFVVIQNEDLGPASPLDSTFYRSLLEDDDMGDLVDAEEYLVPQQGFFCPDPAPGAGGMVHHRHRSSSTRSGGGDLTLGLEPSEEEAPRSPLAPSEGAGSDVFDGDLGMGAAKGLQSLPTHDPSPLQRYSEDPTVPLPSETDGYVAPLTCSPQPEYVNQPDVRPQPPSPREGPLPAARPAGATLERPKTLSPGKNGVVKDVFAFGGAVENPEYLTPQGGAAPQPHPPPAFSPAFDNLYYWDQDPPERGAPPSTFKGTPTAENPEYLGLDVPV

In the case of `c1ccc(CNc2ccc3c(c2)ncn3C2CCCCC2)nc1`, the viability [1] is reported as 97%, the Her2 level [2] is reported as 107% (inactive) and the viability [3] is reported as 97% (inactive). For the same compound, the viability [4] was 96% (inactive), the viability [5] was 96.8% (inactive) and the differential viability (reversal) ([6]; H69AR cells + 2 uM doxorubicin) was 2.95% (inactive). For the same compound, the viability [6, 9] was 93.8%, the viability [6, 10] was 96.8% and the inhibition [7] was -1.05% (inactive). For the same compound, the inhibition [8] was -2.73% (inactive).

In the case of `O=C(CCCC(=O)N(CC(=O)NC1CCCCC1)Cc1ccc2c(c1)OCO2)Nc1ccccn1`, the viability [1] is reported as 102%, the Her2 level [2] is reported as 97.5% (inactive) and the viability [3] is reported as 102% (inactive). For the same compound, the viability [4] was 101% (inactive), the viability [5] was 92.3% (inactive) and the differential viability (reversal) ([6]; H69AR cells + 2 uM doxorubicin) was 10.4% (inactive). The viability [6, 9] was 81.9%, the viability [6, 10] was 92.3% and the inhibition [7] was -6.18% (inactive). The inhibition [8] was 0.32% (inactive).

In the case of `Nc1nnc(C(=O)c2ccccc2N)s1`, the viability [1] is reported as 108%, the Her2 level [2] is reported as 91% (inactive) and the viability [3] is reported as 108% (inactive). For the same compound, the viability [4] was 102% (inactive), the viability [5] was 96.3% (inactive) and the differential viability (reversal) ([6]; H69AR cells + 2 uM doxorubicin) was 5.43% (inactive). The viability [6, 9] was 90.9%, the viability [6, 10] was 96.3% and the inhibition [7] was -1.04% (inactive). For the same compound, the inhibition [8] was 3.93% (inactive).

In the case of `CCOC(=O)C1=C(C)NC(C)=C(C(=O)OCC)C1C(=O)OC1CCOC1=O` (stereo not given), the viability [1] is reported as 104%, the Her2 level [2] is reported as 85% (inactive) and the viability [3] is reported as 104% (inactive). The viability [4] was 87.5% (inactive), the viability [5] was 93.8% (inactive) and the differential viability (reversal) ([6]; H69AR cells + 2 uM doxorubicin) was 2.32% (inactive). The viability [6, 9] was 91.4%, the viability [6, 10] was 93.8% and the inhibition [7] was -5.27% (inactive). The inhibition [8] was 0.95% (inactive).

In the case of `CC(=O)Nc1ccc(Cl)cc1C(=O)O`, the viability [1] is reported as 96.5%, the Her2 level [2] is reported as 97.5% (inactive) and the viability [3] is reported as 96.5% (inactive). The viability [4] was 85.8% (inactive), the viability [5] was 106% (inactive) and the differential viability (reversal) ([6]; H69AR cells + 2 uM doxorubicin) was 10.4% (inactive). The viability [6, 9] was 95.3%, the viability [6, 10] was 106% and the inhibition [7] was -5.87% (inactive). The inhibition [8] was -1.29% (inactive).

For `Nc1nc(CSCc2ccccc2)nc(N2CCOCC2)n1`, the viability [1] was 99.5%, the Her2 level [2] was 93.5% (inactive) and the viability [3] was 99.5% (inactive). For the same compound, the viability [4] was 109% (inactive), the viability [5] was 95% (inactive) and the differential viability (reversal) ([6]; H69AR cells + 2 uM doxorubicin) was 5.8% (inactive). The viability [6, 9] was 89.2%, the viability [6, 10] was 95% and the inhibition [7] was -5.27% (inactive). For the same compound, the inhibition [8] was -8.67% (inactive).

For `CC(=O)C1=C(O)C(=O)N(Cc2cccnc2)C1c1ccccc1` (stereo not given), the viability [1] was 101%, the Her2 level [2] was 114% (inactive) and the viability [3] was 101% (inactive). The viability [4] was 97.8% (inactive), the viability [5] was 105% (inactive) and the differential viability (reversal) ([6]; H69AR cells + 2 uM doxorubicin) was 10% (inactive). For the same compound, the viability [6, 9] was 95.3%, the viability [6, 10] was 105% and the inhibition [7] was -6.13% (inactive). For the same compound, the inhibition [8] was -1.77% (inactive).

For `c1ccc(-c2nnc(-c3ccco3)n2-c2ccccc2)cc1`, the viability [1] was 81.5%, the Her2 level [2] was 78% (inactive) and the viability [3] was 81.5% (inactive). For the same compound, the viability [4] was 87% (inactive), the viability [5] was 88.1% (inactive) and the differential viability (reversal) ([6]; H69AR cells + 2 uM doxorubicin) was -10.6% (inactive). The viability [6, 9] was 98.6%, the viability [6, 10] was 88.1% and the inhibition [7] was -6.08% (inactive). For the same compound, the inhibition [8] was 3.61% (inactive).

In the case of `CCSC1(SCC)N=C(N)C2(C#N)C(c3ccccc3)NC(C)=C(C)C12C#N` (stereo not given), the viability [1] is reported as 95%, the Her2 level [2] is reported as 85.5% (inactive) and the viability [3] is reported as 95% (inactive). The viability [4] was 81.4% (inactive), the viability [5] was 93.3% (inactive) and the differential viability (reversal) ([6]; H69AR cells + 2 uM doxorubicin) was 19.2% (inactive). For the same compound, the viability [6, 9] was 74.1%, the viability [6, 10] was 93.3% and the inhibition [7] was -5.07% (inactive). The inhibition [8] was -2.79% (inactive).

In the case of `C/C(N)=C(/C#N)C(=O)COC(=O)CCSc1ccccc1`, the viability [1] is reported as 97.5%, the Her2 level [2] is reported as 89% (inactive) and the viability [3] is reported as 97.5% (inactive). For the same compound, the viability [4] was 84.4% (inactive), the viability [5] was 101% (inactive) and the differential viability (reversal) ([6]; H69AR cells + 2 uM doxorubicin) was -0.045% (inactive). For the same compound, the viability [6, 9] was 101%, the viability [6, 10] was 101% and the inhibition [7] was -0.13% (inactive). For the same compound, the inhibition [8] was 4.59% (inactive).

With `Cc1ccc2cc(CN(Cc3ccc4c(c3)OCO4)Cc3nnnn3Cc3ccco3)c(=O)[nH]c2c1C` the viability [1] was 98.5%, the Her2 level [2] was 97% (inactive) and the viability [3] was 98.5% (inactive). The viability [4] was 85.1% (inactive), the viability [5] was 79.6% (inactive) and the differential viability (reversal) ([6]; H69AR cells + 2 uM doxorubicin) was 13.3% (inactive). The viability [6, 9] was 66.4%, the viability [6, 10] was 79.6% and the inhibition [7] was -1.33% (inactive). For the same compound, the inhibition [8] was -3.17% (inactive).

For `O=C(NCCCn1ccnc1)c1cnn2c1NC(c1ccccc1)CC2C(F)(F)F` (stereo not given), the viability [1] was 93.5%, the Her2 level [2] was 139% (inactive) and the viability [3] was 93.5% (inactive). For the same compound, the viability [4] was 88.5% (inactive), the viability [5] was 105% (inactive) and the differential viability (reversal) ([6]; H69AR cells + 2 uM doxorubicin) was 1.64% (inactive). The viability [6, 9] was 103%, the viability [6, 10] was 105% and the inhibition [7] was -0.26% (inactive). The inhibition [8] was -15% (inactive).

For `CCOC(=O)C1CCN(C(=O)C2CCN(S(=O)(=O)c3cc(Cl)ccc3Cl)CC2)CC1`, the viability [1] was 92%, the Her2 level [2] was 91% (inactive) and the viability [3] was 92% (inactive). The viability [4] was 115% (inactive), the viability [5] was 89.4% (inactive) and the differential viability (reversal) ([6]; H69AR cells + 2 uM doxorubicin) was 20.7% (inactive). For the same compound, the viability [6, 9] was 68.7%, the viability [6, 10] was 89.4% and the inhibition [7] was -5.07% (inactive). The inhibition [8] was 0.48% (inactive).
